Measurements collected from several papers.
Lines come from different studies, so protocols differ.
Target: Serine/threonine-protein kinase MRCK alpha (CDC42BPA, Homo sapiens, UniProt Q5VT25)

`O=C(NS(=O)(=O)c1ccc(NCC2CCOCC2)c([N+](=O)[O-])c1)c1ccc(N2CCN(Cc3ccc(C(F)(F)F)cc3-c3ccc(Cl)cc3)CC2)cc1Oc1cnc2[nH]ccc2c1` gave a remaining binding of 96% (cell-free assay; competition with immobilised ligand; 1 µM).
With `CCN(CC)CCNC(=O)c1c(C)[nH]c(/C=C2\C(=O)Nc3ccc(F)cc32)c1C` the inhibition was 8% (enzyme activity; inhibitor; 0.3 µM).
The remaining activity of `COc1cc(Cl)c(C(=O)N[C@@H](CN[C@H]2CC[C@@H](N)CC2)Cc2ccc(C#N)cc2)cc1-c1ccc(CN[C@H](C)c2ccc(C)cc2)o1` is reported as 99% (enzyme activity; inhibitor; 1 µM).
For `CCCOc1ccc(OC)c(F)c1C(=O)c1ccc(C(=O)N[C@@H]2CNC[C@H]2NC(=O)c2ccc3[nH]ncc3c2)cc1`, the remaining activity was 20% (enzyme activity; inhibitor; 0.75 µM).
`N#CCCc1ccc2c(c1)-c1[nH]c3ccc([N+](=O)[O-])cc3c1CC(=O)N2` has a remaining signal of 73.1% (cell-free assay; 0.5 µM).
For `Cc1cc(NC(=O)c2cccc3cc(-c4cccc5[nH]nc(N)c45)ccc23)ccc1F`, the activity vs control was 92% (enzyme activity; inhibitor; 0.1 µM).
For `O=C1NC(=O)c2cc(Nc3ccc(F)cc3)c(Nc3ccc(F)cc3)cc21`, the remaining signal was 92.3% (cell-free assay; inhibitor; 0.5 µM).
For `CNC(=O)c1cc(Oc2ccc(NC(=O)Nc3ccc(Cl)c(C(F)(F)F)c3)cc2)ccn1`, the inhibition was 9% (enzyme activity; inhibitor; 0.3 µM).
The remaining binding of `CNCc1ccccc1-c1csc([C@@H](C)Nc2nc(C)nc3cc(OC)c(OC)cc23)c1` is reported as 67% (cell-free assay; competition with immobilised ligand; 1 µM).
`CC(C)(C)c1nc2c(s1)c1nc(N)ncc1c1ccc(NS(=O)(=O)c3c(F)cccc3F)c(F)c12` gave a remaining activity of 82% (enzyme activity; inhibitor; radiometric; 1 µM).
For `N#Cc1ccc(Nc2ccc3[nH]c(=O)[nH]c3c2)c(Cl)c1`, the remaining binding was 100% (cell-free assay; competition with immobilised ligand; 1 µM).
`CCOc1cc(-c2nncn2C)ccc1Nc1ncc2cc(C)nc(NCC(C)(C)C)c2n1` gave an inhibition of less than 15% (enzyme activity; inhibitor; FRET; 1 µM).
With `Cc1ccc(Nc2nccc(N(C)c3ccc4c(C)n(C)nc4c3)n2)cc1S(N)(=O)=O` the inhibition was 1% (enzyme activity; inhibitor; 10 µM).
For `CC(C)(O)c1cncc(-c2nc3ccc(F)cc3n2C2CC2)c1`, the remaining binding was 100% (cell-free assay; competition with immobilised ligand; 1 µM).
With `Cc1sc(C(=O)NC2COC2)cc1-n1cc(NC(=O)Nc2c(F)cccc2Cl)cn1` the remaining activity was 104% (enzyme activity; inhibitor; 10 µM).
With `COc1ccc2cc(OCC3(C(=O)O)CN(C(=O)c4ccc(F)cc4)C3)ccc2c1` the remaining binding was 100% (cell-free assay; competition with immobilised ligand; 1 µM).
For `COc1cc2ncnc(Nc3ccc(Oc4ccccc4)c(C)c3C)c2cc1OC`, the inhibition was -6% (enzyme activity; inhibitor; 1 µM).
The remaining binding of `O=C(O)c1cc(-c2ccc(C3CCNCC3)cc2)c2ccc(-c3ccc(C(F)(F)F)cc3)cc2c1` is reported as 100% (cell-free assay; competition with immobilised ligand; 1 µM).
With `Cc1cnc(NC2CCOCC2)nc1-n1cnc(C(=O)NC(CN)c2cc(F)cc(Cl)c2)c1` (stereo not drawn) the remaining activity was 64% (enzyme activity; inhibitor; radiometric; 1 µM).
With `CCS(=O)(=O)c1cc2cc(C[C@](O)(CC(C)(C)c3ccc(F)cc3C(N)=O)C(F)(F)F)[nH]c2cn1` the remaining binding was 89% (cell-free assay; competition with immobilised ligand; 1 µM).
`Cc1ccc(NC(=O)c2ccc(C)c(C(F)(F)F)c2)cc1C#Cc1nn(C2CCC(O)CC2)c2ncnc(N)c12` (stereo not drawn) gave a remaining signal of 101% (cell-free assay; inhibitor; 10 µM).
